In ChEMBL document CHEMBL4477183, “Antimicrobial Peptide from the Wild Bee Hylaeus signatus Venom and Its Analogues: Structure-Activity Study and Synergistic Effect with Antibiotics” (J Nat Prod, 2016):

Tests used:
Staphylococcus aureus [1] = assay: Antimicrobial activity against Staphylococcus aureus clinical isolates from university hospital in Motol assessed as reduction in bacterial growth after 20 hrs by drop diffusion test; type: functional
Escherichia coli = assay: Antimicrobial activity against Escherichia coli assessed as reduction in bacterial growth after 20 hrs by […]; type: functional
Procedure, shortened: (§1)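 Broth microdilution in LB (YPG for C. albicans) with 2-fold serial dilutions, final 0.1–100 μM. Mid-log cells grown 3–5 h at 37 °C were added at about 5 × 10^5 cfu/mL, then incubated 20 h at 37 °C with shaking. A540 was read every 15 min to build growth curves. Medium with cells served as growth control; at least three runs in duplicate.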

Pseudomonas aeruginosa [2] = assay: Antimicrobial activity against Pseudomonas aeruginosa 5482 assessed as reduction in bacterial growth after 20 hrs […]; type: functional; conditions: Pseudomonas aeruginosa, 5482, 20 h; procedure, shortened: as §1
Pseudomonas aeruginosa [3] = assay: Antimicrobial activity against Pseudomonas aeruginosa clinical isolates assessed as reduction in bacterial growth after 20 hrs by […]; type: functional; procedure, shortened: as §1
[4] = Hemolytic activity in human type RBC after 1 hr; type: ADME, cell-based, Erythrocyte; conditions: red blood cells (erythrocytes), read-out: LC50
Procedure, shortened: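 Peptides at 2.5–400 μM were incubated with a 4% suspension of human erythrocytes in physiological solution for 1 h at 37 °C, then centrifuged at 250g for 5 min; supernatant A540 was read. Saline-treated cells gave 0% lysis and 0.2% Triton X-100 gave 100%. LC50 is the concentration lysing 50% of cells; duplicates in at least two independent experiments.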

Candida albicans = assay: Antifungal activity against Candida albicans assessed as reduction in fungal growth after 20 hrs by […]; type: functional; procedure, shortened: as §1
Micrococcus luteus = assay: Antimicrobial activity against Micrococcus luteus assessed as reduction in bacterial growth after 20 hrs by […]; type: functional; procedure, shortened: as §1
Bacillus subtilis = assay: Antimicrobial activity against Bacillus subtilis assessed as reduction in bacterial growth after 20 hrs by […]; type: functional; procedure, shortened: as §1
Staphylococcus aureus [5] = assay: Antimicrobial activity against Staphylococcus aureus 6271 assessed as reduction in bacterial growth after 20 hrs by broth microdilution assay; conditions: Staphylococcus aureus, 6271, 20 h
[6] = test system: Staphylococcus epidermidis; assay: Antimicrobial activity against Staphylococcus epidermidis assessed as reduction in bacterial growth after 20 hrs by broth microdilution assay
Staphylococcus aureus [7] = assay: Antimicrobial activity against Staphylococcus aureus clinical isolates from Liberec regional hospital assessed as reduction in bacterial growth after 20 hrs by broth microdilution assay
Pseudomonas aeruginosa [8] = assay: Antimicrobial activity against Pseudomonas aeruginosa clinical isolates assessed as FIC index in presence of tetracycline after 20 hrs by drop diffusion test; type: functional
Pseudomonas aeruginosa [9] = assay: Antimicrobial activity against Pseudomonas aeruginosa clinical isolates assessed as FIC index in presence of rifampicin after 20 hrs by drop diffusion test; type: functional
Staphylococcus aureus [10] = assay: Antimicrobial activity against Staphylococcus aureus clinical isolates assessed as FIC index in presence of amoxicillin after 20 hrs by drop diffusion test; type: functional

Substance | MIC (Staphylococcus aureus [1]) [µM] | MIC (Escherichia coli) [µM] | MIC (Pseudomonas aeruginosa [2]) [µM] | MIC (Pseudomonas aeruginosa [3]) [µM] | HC50 at 1 h [4] [µM] | MIC (Candida albicans) [µM] | MIC (Micrococcus luteus) [µM] | MIC (Bacillus subtilis) [µM] | MIC (Staphylococcus aureus [5]) [µM] | MIC [6] [µM] | MIC (Staphylococcus aureus [7]) [µM] | fractional inhibitory concentration index (FICI) (Pseudomonas aeruginosa [8]) | fractional inhibitory concentration index (FICI) (Pseudomonas aeruginosa [9]) | fractional inhibitory concentration index (FICI) (Staphylococcus aureus [10])
H-GIMISLMKKLAAHIAK-NH2 | 65 | 12 | 47 | > 100 | 320 | 12 | ≤ 3 | ≤ 7 | 43 | 8.8 | 35 |  |  | 
H-GIMSSLMKKLAAHIAK-NH2 | 64 | 15 | 20 | 68 | > 400 | 18 | ≤ 3 | ≤ 7 | 63 | 13 | 53 | 0.56 | 0.26 | 
H-GIMSSLMKKLAAHIKK-NH2 | 90 | 20 | 23 | 46 | > 400 | 5 | ≤ 3 | ≤ 7 | 85 | 11 | 77 |  |  | 
H-GIMSSLMKKLAAIIAK-NH2 | 10 | 3.6 | 8 | 17 | 93 | 8.4 | ≤ 3 | ≤ 7 | 7.2 | 5 | 10 | 0.76 | 0.51 | 0.56
H-GIMSSLMKKLAKHIAK-NH2 | 63 | 15 | 7.9 | 20 | > 400 | 14 | ≤ 3 | ≤ 7 | 63 | 6.2 | 35 | 0.54 | 0.25 | 0.31
H-GIMSSLMKKLAKIIAK-NH2 | 10 | 3.7 | 4.5 | 9.3 | 88 | 11 | ≤ 3 | ≤ 7 | 9 | 5 | 5.2 | 0.79 | 0.43 | 0.5
H-GIMSSLMKKLAKIIKK-NH2 | 17 | 15 | 5.2 | 10 | > 400 | 7.6 | ≤ 3 | ≤ 7 | 33 | 2.9 | 8.6 | 0.54 | 0.42 | 0.38
H-GIMSSLMKKLKAHIAK-NH2 | > 100 | 30 | 26 | 47 | > 400 | 23 | ≤ 3 | ≤ 7 | > 100 | 16 | > 100 | 0.31 | 0.21 | 
H-GIMSSLMKKLKKHIAK-NH2 | > 100 | 26 | 6.4 | 17 | > 400 | 12 | ≤ 3 | ≤ 7 | > 100 | 10 | > 100 | 0.39 | 0.23 | 
